# Laboratory results taken from ChEMBL document CHEMBL2424572 (J Med Chem, 2013).
# Target: Neutrophil collagenase (Homo sapiens, UniProt P22894)
# Assay: Inhibition of MMP-8 (unknown origin) using 7-methoxycoumarin-4-yl)acetyl-Pro-Leu-Gly-Leu-(3-(2,4-dinitrophenyl)-L-2,3-diamino-propionyl)Ala-Arg-NH2 as substrate preincubated for 30 mins followed by substrate addition by fluorescence assay
# Method in brief: (§1)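 Activated MMP (2 nM) preincubated with inhibitor (10 pM to 1 mM) in 50 mM Tris-HCl pH 7.5, 0.2 M NaCl, 5 mM CaCl2, 20 μM ZnSO4, 0.05% Brij 35, 37 °C for 30 min.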
# Sequence of Neutrophil collagenase (P22894 whole entry): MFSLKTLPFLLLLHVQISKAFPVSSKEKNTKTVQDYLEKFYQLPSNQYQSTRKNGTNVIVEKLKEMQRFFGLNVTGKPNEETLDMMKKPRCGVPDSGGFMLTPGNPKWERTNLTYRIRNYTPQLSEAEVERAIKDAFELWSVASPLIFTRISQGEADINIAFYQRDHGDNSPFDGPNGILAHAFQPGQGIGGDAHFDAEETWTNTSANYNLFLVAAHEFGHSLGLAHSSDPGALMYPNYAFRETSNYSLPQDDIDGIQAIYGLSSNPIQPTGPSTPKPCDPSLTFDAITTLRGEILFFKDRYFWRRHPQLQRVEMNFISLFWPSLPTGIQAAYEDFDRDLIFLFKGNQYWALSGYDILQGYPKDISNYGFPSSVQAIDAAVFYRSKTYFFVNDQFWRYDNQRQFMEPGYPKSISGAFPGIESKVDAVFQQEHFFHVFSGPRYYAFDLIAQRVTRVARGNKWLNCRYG
row,Structure (SMILES),IC50 [nM]
1,CC(C)[C@H](C(=O)NO)N(CCn1cc(CCCCOc2cccnc2F)nn1)S(=O)(=O)c1ccc(OCCF)cc1,0.05
2,COc1ccc(S(=O)(=O)N(CCn2cc(CCCF)nn2)[C@@H](C(=O)NO)C(C)C)cc1,0.4
3,CC(C)[C@H](C(=O)NO)N(CCN=[N+]=[N-])S(=O)(=O)c1ccc(OCCF)cc1,1
4,COc1ccc(S(=O)(=O)N(CCn2cc(CCCCOc3cccnc3F)nn2)[C@@H](C(=O)NO)C(C)C)cc1,0.5
5,COc1ccc(S(=O)(=O)N(CCn2cc(CN(C)S(=O)(=O)c3ccc(F)cc3)nn2)[C@@H](C(=O)NO)C(C)C)cc1,1
6,CC(C)[C@H](C(=O)NO)N(Cc1cn(CCOCCOCCOCCOc2cccnc2F)nn1)S(=O)(=O)c1ccc(OCCF)cc1,0.3
7,CC(C)[C@H](C(=O)NO)N(Cc1cn(CCF)nn1)S(=O)(=O)c1ccc(OCCF)cc1,2
8,COc1ccc(S(=O)(=O)N(CCN=[N+]=[N-])[C@@H](C(=O)NO)C(C)C)cc1,2
9,COc1ccc(S(=O)(=O)N(CCn2cc(CNS(=O)(=O)c3ccc(F)cc3)nn2)[C@@H](C(=O)NO)C(C)C)cc1,0.2
10,Cc1ccc(S(=O)(=O)N(CCn2cc(CCCCOc3cccnc3F)nn2)[C@@H](C(=O)NO)C(C)C)cc1,4

# Target: Matrix metalloproteinase-9 (Homo sapiens, UniProt P14780)
# Assay: Inhibition of MMP-9 (unknown origin) using 7-methoxycoumarin-4-yl)acetyl-Pro-Leu-Gly-Leu-(3-(2,4-dinitrophenyl)-L-2,3-diamino-propionyl)Ala-Arg-NH2 as substrate preincubated for 30 mins followed by substrate addition by fluorescence assay
# Method in brief: as §1
# Sequence of Matrix metalloproteinase-9 (P14780 whole entry): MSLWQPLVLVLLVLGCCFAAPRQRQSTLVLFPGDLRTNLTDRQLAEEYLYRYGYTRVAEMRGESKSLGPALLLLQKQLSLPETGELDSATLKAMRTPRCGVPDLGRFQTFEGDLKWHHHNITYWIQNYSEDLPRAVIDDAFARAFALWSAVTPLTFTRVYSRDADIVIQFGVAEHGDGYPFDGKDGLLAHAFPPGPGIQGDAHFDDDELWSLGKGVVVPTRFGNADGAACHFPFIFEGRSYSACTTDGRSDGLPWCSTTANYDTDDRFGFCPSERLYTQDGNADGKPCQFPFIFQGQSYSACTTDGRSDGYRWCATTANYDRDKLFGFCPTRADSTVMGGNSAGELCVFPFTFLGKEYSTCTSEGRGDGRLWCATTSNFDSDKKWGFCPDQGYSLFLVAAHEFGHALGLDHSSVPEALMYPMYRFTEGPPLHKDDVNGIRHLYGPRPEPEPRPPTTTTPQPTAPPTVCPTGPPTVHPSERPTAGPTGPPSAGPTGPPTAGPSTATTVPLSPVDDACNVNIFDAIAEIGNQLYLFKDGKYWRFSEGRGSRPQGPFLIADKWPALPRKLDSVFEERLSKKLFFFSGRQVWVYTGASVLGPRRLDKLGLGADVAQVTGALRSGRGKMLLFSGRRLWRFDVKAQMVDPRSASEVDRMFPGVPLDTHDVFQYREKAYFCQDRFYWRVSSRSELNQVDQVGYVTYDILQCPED
row,Structure (SMILES),IC50 [nM]
1,CC(C)[C@H](C(=O)NO)N(CCn1cc(CCCCOc2cccnc2F)nn1)S(=O)(=O)c1ccc(OCCF)cc1,0.8
2,COc1ccc(S(=O)(=O)N(CCn2cc(CCCF)nn2)[C@@H](C(=O)NO)C(C)C)cc1,0.07
3,CC(C)[C@H](C(=O)NO)N(CCN=[N+]=[N-])S(=O)(=O)c1ccc(OCCF)cc1,4
4,COc1ccc(S(=O)(=O)N(CCn2cc(CCCCOc3cccnc3F)nn2)[C@@H](C(=O)NO)C(C)C)cc1,0.3
5,COc1ccc(S(=O)(=O)N(CCn2cc(CN(C)S(=O)(=O)c3ccc(F)cc3)nn2)[C@@H](C(=O)NO)C(C)C)cc1,3
6,CC(C)[C@H](C(=O)NO)N(Cc1cn(CCOCCOCCOCCOc2cccnc2F)nn1)S(=O)(=O)c1ccc(OCCF)cc1,0.2
7,CC(C)[C@H](C(=O)NO)N(Cc1cn(CCF)nn1)S(=O)(=O)c1ccc(OCCF)cc1,7
8,COc1ccc(S(=O)(=O)N(CCN=[N+]=[N-])[C@@H](C(=O)NO)C(C)C)cc1,6
9,COc1ccc(S(=O)(=O)N(CCn2cc(CNS(=O)(=O)c3ccc(F)cc3)nn2)[C@@H](C(=O)NO)C(C)C)cc1,0.6
10,Cc1ccc(S(=O)(=O)N(CCn2cc(CCCCOc3cccnc3F)nn2)[C@@H](C(=O)NO)C(C)C)cc1,6

# Target: 72 kDa type IV collagenase (Homo sapiens, UniProt P08253)
# Assay: Inhibition of MMP-2 (unknown origin) using 7-methoxycoumarin-4-yl)acetyl-Pro-Leu-Gly-Leu-(3-(2,4-dinitrophenyl)-L-2,3-diamino-propionyl)Ala-Arg-NH2 as substrate preincubated for 30 mins followed by substrate addition by fluorescence assay
# Method in brief: as §1
# Sequence of 72 kDa type IV collagenase (P08253 whole entry): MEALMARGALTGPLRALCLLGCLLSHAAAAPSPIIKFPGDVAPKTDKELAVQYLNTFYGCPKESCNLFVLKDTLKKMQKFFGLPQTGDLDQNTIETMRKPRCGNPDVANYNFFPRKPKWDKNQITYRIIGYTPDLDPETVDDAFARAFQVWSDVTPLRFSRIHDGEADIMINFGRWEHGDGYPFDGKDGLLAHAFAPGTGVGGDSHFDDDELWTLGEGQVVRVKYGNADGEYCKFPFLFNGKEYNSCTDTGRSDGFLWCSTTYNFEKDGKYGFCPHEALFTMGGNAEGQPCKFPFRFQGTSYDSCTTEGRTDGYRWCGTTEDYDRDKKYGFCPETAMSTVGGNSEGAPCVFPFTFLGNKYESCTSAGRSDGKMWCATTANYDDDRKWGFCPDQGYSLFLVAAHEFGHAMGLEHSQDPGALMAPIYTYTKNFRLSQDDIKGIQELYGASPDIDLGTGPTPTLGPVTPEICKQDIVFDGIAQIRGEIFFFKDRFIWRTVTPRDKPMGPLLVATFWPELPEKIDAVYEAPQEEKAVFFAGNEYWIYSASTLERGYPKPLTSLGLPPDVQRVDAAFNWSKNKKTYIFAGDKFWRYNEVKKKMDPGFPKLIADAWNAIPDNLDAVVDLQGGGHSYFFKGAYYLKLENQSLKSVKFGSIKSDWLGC
row,Structure (SMILES),IC50 [nM]
1,CC(C)[C@H](C(=O)NO)N(CCn1cc(CCCCOc2cccnc2F)nn1)S(=O)(=O)c1ccc(OCCF)cc1,0.4
2,COc1ccc(S(=O)(=O)N(CCn2cc(CCCF)nn2)[C@@H](C(=O)NO)C(C)C)cc1,0.7
3,CC(C)[C@H](C(=O)NO)N(CCN=[N+]=[N-])S(=O)(=O)c1ccc(OCCF)cc1,4
4,COc1ccc(S(=O)(=O)N(CCn2cc(CCCCOc3cccnc3F)nn2)[C@@H](C(=O)NO)C(C)C)cc1,0.9
5,COc1ccc(S(=O)(=O)N(CCn2cc(CN(C)S(=O)(=O)c3ccc(F)cc3)nn2)[C@@H](C(=O)NO)C(C)C)cc1,3
6,CC(C)[C@H](C(=O)NO)N(Cc1cn(CCOCCOCCOCCOc2cccnc2F)nn1)S(=O)(=O)c1ccc(OCCF)cc1,0.5
7,CC(C)[C@H](C(=O)NO)N(Cc1cn(CCF)nn1)S(=O)(=O)c1ccc(OCCF)cc1,2
8,COc1ccc(S(=O)(=O)N(CCN=[N+]=[N-])[C@@H](C(=O)NO)C(C)C)cc1,0.9
9,COc1ccc(S(=O)(=O)N(CCn2cc(CNS(=O)(=O)c3ccc(F)cc3)nn2)[C@@H](C(=O)NO)C(C)C)cc1,5
10,Cc1ccc(S(=O)(=O)N(CCn2cc(CCCCOc3cccnc3F)nn2)[C@@H](C(=O)NO)C(C)C)cc1,3

# Target: Collagenase 3 (Homo sapiens, UniProt P45452)
# Assay: Inhibition of MMP-13 (unknown origin) using 7-methoxycoumarin-4-yl)acetyl-Pro-Leu-Gly-Leu-(3-(2,4-dinitrophenyl)-L-2,3-diamino-propionyl)Ala-Arg-NH2 as substrate preincubated for 30 mins followed by substrate addition by fluorescence assay
# Method in brief: as §1
row,Structure (SMILES),IC50 [nM]
1,CC(C)[C@H](C(=O)NO)N(CCn1cc(CCCCOc2cccnc2F)nn1)S(=O)(=O)c1ccc(OCCF)cc1,0.07
2,COc1ccc(S(=O)(=O)N(CCn2cc(CCCF)nn2)[C@@H](C(=O)NO)C(C)C)cc1,0.05
3,CC(C)[C@H](C(=O)NO)N(CCN=[N+]=[N-])S(=O)(=O)c1ccc(OCCF)cc1,1
4,COc1ccc(S(=O)(=O)N(CCn2cc(CCCCOc3cccnc3F)nn2)[C@@H](C(=O)NO)C(C)C)cc1,0.04
5,COc1ccc(S(=O)(=O)N(CCn2cc(CN(C)S(=O)(=O)c3ccc(F)cc3)nn2)[C@@H](C(=O)NO)C(C)C)cc1,1
6,CC(C)[C@H](C(=O)NO)N(Cc1cn(CCOCCOCCOCCOc2cccnc2F)nn1)S(=O)(=O)c1ccc(OCCF)cc1,0.3
7,CC(C)[C@H](C(=O)NO)N(Cc1cn(CCF)nn1)S(=O)(=O)c1ccc(OCCF)cc1,0.7
8,COc1ccc(S(=O)(=O)N(CCN=[N+]=[N-])[C@@H](C(=O)NO)C(C)C)cc1,9
9,COc1ccc(S(=O)(=O)N(CCn2cc(CNS(=O)(=O)c3ccc(F)cc3)nn2)[C@@H](C(=O)NO)C(C)C)cc1,0.09
10,Cc1ccc(S(=O)(=O)N(CCn2cc(CCCCOc3cccnc3F)nn2)[C@@H](C(=O)NO)C(C)C)cc1,3
